Active and inactive are the calls of the source. The calls are words filed in the database; no cut-off is given here.
Experiments:
[1] = test system: NAMALVA; test: Induction of apoptosis in human NAMALWA cells assessed as morphological changes at 5 uM by acridine orange/ethidium bromide staining based phase contrast microscopic assay; format: functional, cell-based
[2] = test system: NAMALVA; test: Induction of apoptosis in human NAMALWA cells assessed as late apoptotic cells at 5 uM after 48 hrs by Annexin V-FITC/propidium iodide staining based flow cytometry (reference value: 0%); format: functional
[3] = test system: NAMALVA; test: Induction of apoptosis in human NAMALWA cells assessed as necrotic cells at 5 uM after 48 hrs by Annexin V-FITC/propidium iodide staining based flow cytometry (reference value: 4.05%); format: functional
[4] = test system: NAMALVA; test: Induction of apoptosis in human NAMALWA cells assessed as early apoptotic cells at 5 uM after 48 hrs by Annexin V-FITC/propidium iodide staining based flow cytometry (reference value: 0%); format: functional
[5] = test system: NAMALVA; test: Antiproliferative activity against human NAMALWA cells after 72 hrs by CCK8 assay; format: functional, cell-based
In short: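 Cells seeded 3,000/well in RPMI-1640 with 10% FBS at 37 °C, 5% CO2, for 4 h, then exposed to compound for 72 h. Concentrations 1.25 to 40 µM, each in five replicates. Cell number set to give an absorbance of 0.5–1.2 at 450 nm. CCK-8 read-out at 450 nm; IC50 fitted by curve fitting; values are the mean of at least three separate experiments.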

[6] = test system: Ramos; test: Antiproliferative activity against human Ramos cells after 72 hrs by CCK8 assay; format: functional, cell-based
[7] = target: T1, Tyrosine-protein kinase JAK3 (Homo sapiens, UniProt P52333); test: Inhibition of recombinant human N-terminal GST-tagged JAK3 (781-end residues) expressed in baculovirus infected Sf9 cells using poly (4:1 Glu, Tyr) peptide as substrate after 60 mins by ADP-Glo assay
T1 sequence (P52333 whole entry): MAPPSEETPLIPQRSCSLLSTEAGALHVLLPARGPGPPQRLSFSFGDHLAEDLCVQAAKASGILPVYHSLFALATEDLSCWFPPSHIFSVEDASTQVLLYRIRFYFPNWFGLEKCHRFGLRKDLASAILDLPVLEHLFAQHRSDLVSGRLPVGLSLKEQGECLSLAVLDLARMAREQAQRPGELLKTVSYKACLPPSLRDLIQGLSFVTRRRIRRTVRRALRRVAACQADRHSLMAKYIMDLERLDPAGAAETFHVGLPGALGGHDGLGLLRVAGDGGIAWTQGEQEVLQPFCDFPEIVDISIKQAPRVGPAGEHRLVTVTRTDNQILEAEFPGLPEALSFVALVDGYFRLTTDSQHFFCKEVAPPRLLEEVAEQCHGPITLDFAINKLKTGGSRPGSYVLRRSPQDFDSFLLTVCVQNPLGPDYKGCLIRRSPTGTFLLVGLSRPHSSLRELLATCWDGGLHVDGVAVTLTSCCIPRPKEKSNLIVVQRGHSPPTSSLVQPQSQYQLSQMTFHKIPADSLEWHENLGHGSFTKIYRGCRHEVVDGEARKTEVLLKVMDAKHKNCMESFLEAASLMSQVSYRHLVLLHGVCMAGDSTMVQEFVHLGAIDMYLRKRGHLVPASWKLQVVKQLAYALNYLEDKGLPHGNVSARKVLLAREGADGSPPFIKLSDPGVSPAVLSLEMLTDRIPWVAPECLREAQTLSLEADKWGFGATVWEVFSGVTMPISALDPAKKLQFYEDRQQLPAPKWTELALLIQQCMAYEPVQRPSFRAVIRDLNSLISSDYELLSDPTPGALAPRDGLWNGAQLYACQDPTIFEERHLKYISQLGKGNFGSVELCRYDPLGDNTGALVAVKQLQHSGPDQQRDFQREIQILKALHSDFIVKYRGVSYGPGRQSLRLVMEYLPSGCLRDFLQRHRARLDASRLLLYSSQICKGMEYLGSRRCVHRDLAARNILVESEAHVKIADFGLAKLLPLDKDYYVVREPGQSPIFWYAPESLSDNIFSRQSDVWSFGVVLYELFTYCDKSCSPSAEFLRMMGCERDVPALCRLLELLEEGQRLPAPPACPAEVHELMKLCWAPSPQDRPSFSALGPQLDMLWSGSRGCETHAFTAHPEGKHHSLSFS
In short: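 ADP-Glo luminescent kinase assay with commercial JAK3 kinase enzyme system, in 1× kinase buffer, compounds at 0.1–1000 nM. The kinase reaction ran for 60 min at room temperature, followed by ADP-Glo reagent for 40 min to stop the reaction and deplete ATP, then detection reagent for 30 min. Luminescence was read and curves were fitted to give IC50.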

[8] = test system: Raji; test: Antiproliferative activity against human Raji cells after 72 hrs by CCK8 assay; format: functional, cell-based
[9] = target: T2, Tyrosine-protein kinase BTK (Homo sapiens, UniProt Q06187); test: Inhibition of full length recombinant human N-terminal His-tagged BTK expressed in baculovirus infected Sf9 cells using poly (4:1 Glu, Tyr) peptide as substrate after 60 mins by ADP-Glo assay
T2 sequence (Q06187 whole entry): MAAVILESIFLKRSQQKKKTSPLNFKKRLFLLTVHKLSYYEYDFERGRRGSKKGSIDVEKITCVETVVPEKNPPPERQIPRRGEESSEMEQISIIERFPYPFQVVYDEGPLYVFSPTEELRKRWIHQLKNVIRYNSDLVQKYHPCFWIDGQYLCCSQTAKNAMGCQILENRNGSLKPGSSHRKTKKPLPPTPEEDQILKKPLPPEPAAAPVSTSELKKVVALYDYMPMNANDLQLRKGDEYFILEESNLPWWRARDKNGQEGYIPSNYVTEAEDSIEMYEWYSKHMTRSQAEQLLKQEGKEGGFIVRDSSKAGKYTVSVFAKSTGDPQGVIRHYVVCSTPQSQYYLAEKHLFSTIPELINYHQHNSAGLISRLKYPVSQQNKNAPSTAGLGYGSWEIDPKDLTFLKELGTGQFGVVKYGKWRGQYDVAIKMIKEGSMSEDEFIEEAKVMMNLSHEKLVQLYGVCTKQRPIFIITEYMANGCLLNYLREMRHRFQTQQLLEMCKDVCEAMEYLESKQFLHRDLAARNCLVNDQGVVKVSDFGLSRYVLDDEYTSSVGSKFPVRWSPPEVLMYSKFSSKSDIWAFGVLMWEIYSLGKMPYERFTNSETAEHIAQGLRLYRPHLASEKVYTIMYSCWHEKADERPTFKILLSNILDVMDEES

[10] = target: Epidermal growth factor receptor (Homo sapiens, UniProt P00533, T790M); test: Inhibition of recombinant human N-terminal GST-tagged EGFR T790M mutant (695-end residues) expressed in baculovirus infected Sf9 cells using poly (4:1 Glu, Tyr) peptide as substrate after 60 mins by ADP-Glo assay
Sequence of Epidermal growth factor receptor (P00533 25-1210 T790M limits assumed): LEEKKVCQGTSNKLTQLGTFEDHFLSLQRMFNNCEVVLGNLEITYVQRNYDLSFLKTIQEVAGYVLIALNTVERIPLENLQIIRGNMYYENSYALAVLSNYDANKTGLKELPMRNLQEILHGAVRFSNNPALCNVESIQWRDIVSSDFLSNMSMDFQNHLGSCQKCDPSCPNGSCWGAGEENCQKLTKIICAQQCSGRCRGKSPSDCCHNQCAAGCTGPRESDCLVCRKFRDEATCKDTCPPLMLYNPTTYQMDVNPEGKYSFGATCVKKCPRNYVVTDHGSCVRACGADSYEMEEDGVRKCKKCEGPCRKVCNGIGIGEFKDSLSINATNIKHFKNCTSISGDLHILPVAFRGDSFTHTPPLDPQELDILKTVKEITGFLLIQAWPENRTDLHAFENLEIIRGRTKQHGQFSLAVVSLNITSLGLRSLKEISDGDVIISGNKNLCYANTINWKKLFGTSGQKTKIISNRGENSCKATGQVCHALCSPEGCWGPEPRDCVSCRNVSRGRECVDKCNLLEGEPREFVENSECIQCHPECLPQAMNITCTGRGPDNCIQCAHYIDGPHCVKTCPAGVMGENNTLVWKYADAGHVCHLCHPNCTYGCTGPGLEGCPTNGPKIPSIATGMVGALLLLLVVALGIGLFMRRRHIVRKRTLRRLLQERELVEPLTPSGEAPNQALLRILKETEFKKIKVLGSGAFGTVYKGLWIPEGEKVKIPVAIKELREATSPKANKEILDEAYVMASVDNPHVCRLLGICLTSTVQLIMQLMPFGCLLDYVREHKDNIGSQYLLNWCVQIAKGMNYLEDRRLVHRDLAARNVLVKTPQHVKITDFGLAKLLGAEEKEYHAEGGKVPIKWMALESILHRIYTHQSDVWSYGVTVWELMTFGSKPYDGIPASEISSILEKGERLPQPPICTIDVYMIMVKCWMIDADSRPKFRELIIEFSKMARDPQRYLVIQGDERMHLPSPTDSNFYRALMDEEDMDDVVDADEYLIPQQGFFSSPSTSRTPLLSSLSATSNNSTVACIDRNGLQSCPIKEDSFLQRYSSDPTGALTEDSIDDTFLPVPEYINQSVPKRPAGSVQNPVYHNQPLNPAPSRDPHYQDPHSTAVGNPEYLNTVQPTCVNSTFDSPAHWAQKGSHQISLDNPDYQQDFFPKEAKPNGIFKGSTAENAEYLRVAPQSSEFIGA
In short: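 ADP-Glo luminescent kinase assay in 1× kinase buffer with compounds at 0.1 to 1000 nM. The kinase reaction ran 60 min at room temperature, then ADP-Glo reagent stopped it and depleted ATP (40 min, RT). Detection reagent converted ADP to ATP for luciferase read-out (30 min, RT). IC50 came from curve fitting.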

[11] = test system: NAMALVA; test: Induction of apoptosis in human NAMALWA cells assessed as necrotic cells at 2 uM after 48 hrs by Annexin V-FITC/propidium iodide staining based flow cytometry (reference value: 4.05%); format: functional
[12] = test system: NAMALVA; test: Induction of apoptosis in human NAMALWA cells assessed as necrotic cells at 1 uM after 48 hrs by Annexin V-FITC/propidium iodide staining based flow cytometry (reference value: 4.05%); format: functional
[13] = test system: Raji; test: Potency index, ratio of ibrutinib IC50 to compound IC50 for antiproliferative activity against human Raji cells; format: functional
[14] = test system: NAMALVA; test: Induction of apoptosis in human NAMALWA cells assessed as early apoptotic cells at 1 uM after 48 hrs by Annexin V-FITC/propidium iodide staining based flow cytometry (reference value: 0%); format: functional
[15] = test system: PBMC; test: Cytotoxicity against human PBMC assessed as morphological changes at 5 to 20 uM after 24 hrs by acridine orange/ethidium bromide staining based phase contrast microscopic method; format: cell-based
In short: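 PBMC were isolated from a healthy adult 's venous blood (ACD anticoagulant) by Lymphoprep density separation, washed in PBS and seeded at 200,000–250,000 cells/well. Treated in RPMI-1640 with 10% FBS at 37 °C, 5% CO2, for 24 h, with five replicates per concentration. Morphology was checked by phase-contrast microscopy and AO/EB staining; live cells were counted manually in a counting chamber.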

[16] = test system: NAMALVA; test: Induction of apoptosis in human NAMALWA cells assessed as late apoptotic cells at 2 uM after 48 hrs by Annexin V-FITC/propidium iodide staining based flow cytometry (reference value: 0%); format: functional
[17] = target: T2, Tyrosine-protein kinase BTK; test: Inhibition of BTK phosphorylation in human NAMALWA cells after 48 hrs by Western blot method; format: cell-based
In short: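 NAMALWA cells were treated at 1, 5 and 10 µM for 48 h and lysed; lysates were cleared at 14,000 g for 15 min at 4 °C. 50 µg protein was resolved on 8–12% SDS-PAGE and transferred to PVDF. The membrane was blocked in 5% skim milk for 2 h at room temperature, then probed overnight at 4 °C for BTK and p-BTK. Detection was by ECL.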

[18] = test system: NAMALVA; test: Induction of apoptosis in human NAMALWA cells assessed as early apoptotic cells at 2 uM after 48 hrs by Annexin V-FITC/propidium iodide staining based flow cytometry (reference value: 0%); format: functional
[19] = test system: NAMALVA; test: Potency index, ratio of ibrutinib IC50 to compound IC50 for antiproliferative activity against human NAMALWA cells; format: functional
[20] = test system: NAMALVA; test: Induction of apoptosis in human NAMALWA cells assessed as late apoptotic cells at 1 uM after 48 hrs by Annexin V-FITC/propidium iodide staining based flow cytometry (reference value: 0%); format: functional

Structure (SMILES)	Activity [1]	Activity [2]	Activity [3]	Activity [4]	IC50 [5]	IC50 [6]	IC50 [7]	IC50 [8]	IC50 [9]	IC50 [10]	Activity [11]	Activity [12]	Ratio IC50 [13]	Activity [14]	Activity [15]	Activity [16]	inhibition [17]	Activity [18]	Ratio IC50 [19]	Activity [20]
C=CC(=O)N1CCC[C@@H](n2nc(-c3ccc(Oc4ccccc4)cc3)c3c(N)ncnc32)C1 [IBRUTINIB]	Active	5.75%	0.73%	4.06%	19.6 µM															
C=CC(=O)Nc1cccc(Nc2nc(Nc3ccc(OCC(=O)NCC(=O)O)cc3)ncc2Cl)c1					> 40 µM	> 40 µM	> 0.5 µM	> 40 µM	0.0112 µM	> 0.1 µM										
C=CC(=O)Nc1cccc(Nc2nc(Nc3ccc(OCC(=O)N4CCCC4C(=O)OC)cc3)ncc2Cl)c1 (stereo not drawn)	Active	13.33%	1.67%	8.75%	4.8 µM	19.7 µM	0.196 µM	6.7 µM	0.0087 µM	> 0.1 µM	0.82%	0.92%	3	4.94%	Non-Toxic	7.43%	Dose-dependent effect	6.96%	4	5.83%
C=CC(=O)Nc1cccc(Nc2nc(Nc3ccc(OCC(=O)NCC(=O)OC)cc3)ncc2Cl)c1					16.9 µM	20.9 µM	0.496 µM	18 µM	0.0065 µM	> 0.1 µM										
C=CC(=O)Nc1cccc(Nc2nc(Nc3ccc(OCC(=O)NC(C)C(=O)OC)cc3)ncc2Cl)c1 (stereo not drawn)					29.3 µM	40.8 µM	> 0.5 µM	25.2 µM	0.0087 µM	> 0.1 µM										
